From ChEMBL document CHEMBL1130410, “19-nor-10-azasteroids: a novel class of inhibitors for human steroid 5alpha-reductases 1 and 2” (J Med Chem, 1997)
Several values for one entry are separate records, joined by “and”; a condition that tells them apart may be missing. Equal values may be shown once.

Columns and labels:
[1] = molecular target: T1, 3-oxo-5-alpha-steroid 4-dehydrogenase 2 (Homo sapiens, UniProt P31213); assay: Tested against 5 alpha R-2 on human prostate homogenate from surgically derived benign hyperplastic tissue in experiment 1; type: tissue-based, Prostate gland
T1 sequence (P31213 whole entry): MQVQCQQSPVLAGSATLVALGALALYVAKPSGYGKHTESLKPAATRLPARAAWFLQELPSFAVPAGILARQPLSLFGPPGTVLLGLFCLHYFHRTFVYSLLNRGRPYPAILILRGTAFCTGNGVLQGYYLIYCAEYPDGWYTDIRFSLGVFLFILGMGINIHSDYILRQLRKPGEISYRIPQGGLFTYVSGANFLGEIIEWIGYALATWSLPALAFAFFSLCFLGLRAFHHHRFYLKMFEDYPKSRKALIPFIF
Procedure, shortened: (§1)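 Benign hyperplastic human prostate tissue, stored at -80 °C, was homogenized near 0 °C in 50 mM TRIS pH 7.4 with salts, nicotinamide and sucrose, spun at 200g, and the combined supernatants were used. Homogenate (0.1 mg protein) was incubated with 30 nM testosterone (9% [3H]) and 0.3 mM NADPH for 30 min at 37 °C, with the inhibitor added alongside the substrate. Inhibitor range was 10⁻¹⁰–10⁻⁵ M. DHT conversion was read by TLC and scintillation, in duplicate.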

[2] = molecular target: T1, 3-oxo-5-alpha-steroid 4-dehydrogenase 2; assay: Tested against 5 alpha R-2 on human prostate homogenate from surgically derived benign hyperplastic tissue in experiment 2; type: tissue-based, Prostate gland; procedure, shortened: as §1
[3] = molecular target: T1, 3-oxo-5-alpha-steroid 4-dehydrogenase 2; assay: Tested against 5 alpha R-2 on human prostate homogenate from surgically derived benign hyperplastic tissue in experiment 3; type: tissue-based, Prostate gland; procedure, shortened: as §1
[4] = molecular target: T1, 3-oxo-5-alpha-steroid 4-dehydrogenase 2; assay: Inhibition against 5 alpha R-2 in human prostate homogenate compared with finasteride in experiment 1; type: tissue-based, Prostate gland; procedure, shortened: as §1
[5] = molecular target: T1, 3-oxo-5-alpha-steroid 4-dehydrogenase 2; assay: Inhibition against 5 alpha R-2 in human prostate homogenate compared with finasteride in experiment 2; type: tissue-based, Prostate gland; procedure, shortened: as §1
[6] = molecular target: T1, 3-oxo-5-alpha-steroid 4-dehydrogenase 2; assay: Inhibition against 5 alpha R-2 in human prostate homogenate compared with finasteride in experiment 3; type: tissue-based, Prostate gland; procedure, shortened: as §1
[7] = molecular target: T1, 3-oxo-5-alpha-steroid 4-dehydrogenase 2; assay: TInhibitory activity against 5-alpha Reductase-2 on human prostate homogenates from surgically derived benign hyperplastic tissue in experiment 2; type: tissue-based, Prostate gland; procedure, shortened: as §1
[8] = molecular target: T2, 3-oxo-5-alpha-steroid 4-dehydrogenase 1 (Homo sapiens, UniProt P18405); assay: (§2) Inhibitory activity against human 5-alpha Reductase-1 expressed in DU-145 cells; type: cell-based
T2 sequence (P18405 whole entry): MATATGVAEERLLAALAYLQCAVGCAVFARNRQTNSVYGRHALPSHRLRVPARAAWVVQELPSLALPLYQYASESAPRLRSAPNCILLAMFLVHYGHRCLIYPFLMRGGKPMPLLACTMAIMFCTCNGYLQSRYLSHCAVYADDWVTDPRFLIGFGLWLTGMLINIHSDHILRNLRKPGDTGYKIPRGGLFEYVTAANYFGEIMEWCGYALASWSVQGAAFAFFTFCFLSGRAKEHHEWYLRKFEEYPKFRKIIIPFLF
Procedure, shortened: (§3)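 DU-145 cells (passage 60–90) were plated at 100 000 cells/well and left to adhere for 24 h. Inhibitors were prepared in ethanol, diluted in phenol-red-free MEM and tested at five doses, 10⁻⁹–10⁻⁵ M, with 5 nM [3H]androstenedione. After 6 h at 37 °C in 5% CO2, the medium was extracted with ethyl acetate and analysed by TLC and scintillation.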

[9] = molecular target: T1, 3-oxo-5-alpha-steroid 4-dehydrogenase 2; assay: Inhibitory activity against 5-alpha Reductase-2 on human prostate homogenates from surgically derived benign hyperplastic tissue in experiment 1; type: tissue-based, Prostate gland; procedure, shortened: as §1
[10] = molecular target: T1, 3-oxo-5-alpha-steroid 4-dehydrogenase 2; assay: Inhibition against 5 alpha R-2 in human prostate homogenate relative to finasteride; type: tissue-based, Prostate gland
[11] = molecular target: T1, 3-oxo-5-alpha-steroid 4-dehydrogenase 2; assay: Inhibitory activity against 5-alpha Reductase-2 on human prostate homogenates from surgically derived benign hyperplastic tissue; type: tissue-based, Prostate gland; procedure, shortened: as §1
[12] = molecular target: 3-oxo-5-alpha-steroid 4-dehydrogenase 1 (Homo sapiens, UniProt P18405); assay: as §2; type: cell-based; procedure, shortened: as §3; remark: listed apart in the source

Structure (SMILES) | IC50 [8] | IC50 [10] | IC50 [11] | further results
C[C@]12CC[C@H]3[C@@H](CCC4CC(=O)C=CN43)[C@@H]1CCC2=O (some centres not stated) |  | 2.4 nM | 46000 nM | 
C[C@]12CC[C@H]3[C@@H](CC[C@H]4CC(=O)CCN43)[C@@H]1CCC2=O | > 100000 nM | 2.9 nM | > 100000 nM | 
C=CC(=O)/C=C1/CCC2=C(CC[C@]3(C)C(=O)CC[C@@H]23)N1.C=CC(=O)/C=C1/CCC2C(=CC[C@]3(C)C(=O)CC[C@@H]23)N1 (some centres not stated) |  | 6.1 nM | > 100000 nM | 
C[C@]12CC[C@H]3[C@@H](CCC4=CC(=O)CCN43)[C@@H]1CC[C@@H]2O | 409 nM | 2.7 nM | 4200 nM | 
CC(C)(C)NC(=O)[C@H]1CC[C@H]2[C@@H]3CCC4=CC(=O)CCN4[C@H]3CC[C@]12C | 1130 nM | 5.5 nM | 460 nM | 
C[C@]12CC=C3C4=C(CCC3[C@@H]1CCC2=O)NCCC4=O.C[C@]12CCC3=C(CCC4=C3C(=O)CCN4)[C@@H]1CCC2=O (stereo in doubt; 27b) |  | 3.8 nM |  | 
C[C@]12CC=C3C4=C(CCC3[C@@H]1CCC2=O)NCCC4=O.C[C@]12CCC3=C(CCC4=C3C(=O)CCN4)[C@@H]1CCC2=O (stereo in doubt; 27c) | > 100000 nM | 6.1 nM | > 100000 nM | 
CC(C)(C)NC(=O)[C@H]1CC[C@H]2[C@@H]3CC[C@H]4NC(=O)C=C[C@]4(C)[C@H]3CC[C@]12C [FINASTERIDE] |  |  | 3 nM | IC50 [12]: 42 nM

Now from value to molecule, other results behind:

IC50 [8] | IC50 [10] | Structure (SMILES) | IC50 [11] | further results
127 nM |  | CC(C)(C)NC(=O)[C@H]1CC[C@H]2C3=C(CC[C@]12C)N1CCC(=O)C=C1CC3.CC(C)(C)NC(=O)[C@H]1CC[C@H]2C3CCC4=CC(=O)CCN4C3=CC[C@]12C (some centres not stated) |  | IC50 [1]: 10.2 nM; IC50 [2]: 7.3 nM; IC50 [3]: 150 nM; IC50 [4]: 2.2 nM and 3.4 nM; IC50 [5]: 5.7 nM and 3.1 nM; IC50 [6]: 4.3 nM; IC50 [7]: 122 nM; IC50 [9]: 37 nM
 | 3 nM | C[C@]12CC=C3[C@@H](CCC4=CC(=O)CCN43)C1CC[C@@H]2O.C[C@]12CCC3=C(CCC4=CC(=O)CCN43)C1CC[C@@H]2O (some centres not stated) | 2900 nM | 
299 nM | 3.5 nM | C[C@]12CC[C@H]3[C@@H](CCC4=CC(=O)CCN43)[C@@H]1CCC2=O | 4400 nM | 
 | 3.4 nM | C[C@]12CC=C3[C@@H](CCC4=CC(=O)CCN43)C1CCC2=O.C[C@]12CCC3=C(CCC4=CC(=O)CCN43)C1CCC2=O (stereo in doubt; 4a) |  | 
263 nM | 4.1 nM | C[C@]12CC=C3[C@@H](CCC4=CC(=O)CCN43)C1CCC2=O.C[C@]12CCC3=C(CCC4=CC(=O)CCN43)C1CCC2=O (stereo in doubt; 4a:4b(5:1)) | 4600 nM | 
